Test results: ChEMBL document CHEMBL4196108, “5-Aroylindoles Act as Selective Histone Deacetylase 6 Inhibitors Ameliorating Alzheimer's Disease Phenotypes” (J Med Chem, 2018)
Calls of active or inactive are those of the source. The rule behind the calls is not given here.

Key:
Homo sapiens [1] = organism: Homo sapiens; assay: Selectivity index, ratio of IC50 for human HDAC3 to IC50 for human HDAC6
Histone deacetylase 8 = target: T1, Histone deacetylase 8 (Homo sapiens, UniProt Q9BY41); assay: Inhibition of human HDAC8 using RHKAcKAc peptide as substrate
T1 sequence (Q9BY41 whole entry): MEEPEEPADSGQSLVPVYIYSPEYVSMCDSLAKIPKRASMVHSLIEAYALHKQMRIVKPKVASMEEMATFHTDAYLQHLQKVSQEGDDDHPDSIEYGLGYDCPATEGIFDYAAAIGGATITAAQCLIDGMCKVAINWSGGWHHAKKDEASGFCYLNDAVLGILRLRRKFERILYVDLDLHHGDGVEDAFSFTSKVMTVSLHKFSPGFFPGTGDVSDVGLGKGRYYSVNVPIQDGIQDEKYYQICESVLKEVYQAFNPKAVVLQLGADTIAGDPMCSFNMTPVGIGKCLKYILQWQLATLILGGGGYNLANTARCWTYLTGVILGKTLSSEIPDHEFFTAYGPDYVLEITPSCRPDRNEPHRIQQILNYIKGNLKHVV

[2] = target: T2, Polyamine deacetylase HDAC10 (Homo sapiens, UniProt Q969S8); assay: Inhibition of human HDAC10 using RHKKAc peptide as substrate
T2 sequence (Q969S8 whole entry): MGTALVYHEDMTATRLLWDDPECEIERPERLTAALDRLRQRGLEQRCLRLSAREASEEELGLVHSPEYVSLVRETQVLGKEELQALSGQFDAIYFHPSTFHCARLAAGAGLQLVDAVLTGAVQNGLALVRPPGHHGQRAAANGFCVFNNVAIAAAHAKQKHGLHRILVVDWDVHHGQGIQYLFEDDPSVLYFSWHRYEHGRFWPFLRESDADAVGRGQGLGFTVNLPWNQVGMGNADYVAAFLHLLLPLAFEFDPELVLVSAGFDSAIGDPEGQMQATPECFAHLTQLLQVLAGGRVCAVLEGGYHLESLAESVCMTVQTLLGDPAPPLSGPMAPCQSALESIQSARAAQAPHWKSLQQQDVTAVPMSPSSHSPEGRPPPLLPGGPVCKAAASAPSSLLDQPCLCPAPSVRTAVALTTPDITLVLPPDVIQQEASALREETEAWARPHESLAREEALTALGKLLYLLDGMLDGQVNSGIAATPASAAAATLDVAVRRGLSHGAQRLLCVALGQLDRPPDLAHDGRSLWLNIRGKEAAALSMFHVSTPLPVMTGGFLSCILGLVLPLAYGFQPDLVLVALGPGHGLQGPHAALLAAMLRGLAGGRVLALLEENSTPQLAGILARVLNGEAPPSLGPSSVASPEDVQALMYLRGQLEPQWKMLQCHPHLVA

[3] = target: T3, Protein deacetylase HDAC6 (Homo sapiens) (UniProt Q9UBN7); assay: Inhibition of HDAC6 in human SH-SY5Y cells transfected with pCAX FLAG APP and pRK5-EGFP-Tau P301L plasmids assessed as inhibition of Tau P301L mutant phosphorylation at Ser396 residue at 1 uM after 24 hrs by Western blot analysis; type: cell-based
T3 sequence (whole entry): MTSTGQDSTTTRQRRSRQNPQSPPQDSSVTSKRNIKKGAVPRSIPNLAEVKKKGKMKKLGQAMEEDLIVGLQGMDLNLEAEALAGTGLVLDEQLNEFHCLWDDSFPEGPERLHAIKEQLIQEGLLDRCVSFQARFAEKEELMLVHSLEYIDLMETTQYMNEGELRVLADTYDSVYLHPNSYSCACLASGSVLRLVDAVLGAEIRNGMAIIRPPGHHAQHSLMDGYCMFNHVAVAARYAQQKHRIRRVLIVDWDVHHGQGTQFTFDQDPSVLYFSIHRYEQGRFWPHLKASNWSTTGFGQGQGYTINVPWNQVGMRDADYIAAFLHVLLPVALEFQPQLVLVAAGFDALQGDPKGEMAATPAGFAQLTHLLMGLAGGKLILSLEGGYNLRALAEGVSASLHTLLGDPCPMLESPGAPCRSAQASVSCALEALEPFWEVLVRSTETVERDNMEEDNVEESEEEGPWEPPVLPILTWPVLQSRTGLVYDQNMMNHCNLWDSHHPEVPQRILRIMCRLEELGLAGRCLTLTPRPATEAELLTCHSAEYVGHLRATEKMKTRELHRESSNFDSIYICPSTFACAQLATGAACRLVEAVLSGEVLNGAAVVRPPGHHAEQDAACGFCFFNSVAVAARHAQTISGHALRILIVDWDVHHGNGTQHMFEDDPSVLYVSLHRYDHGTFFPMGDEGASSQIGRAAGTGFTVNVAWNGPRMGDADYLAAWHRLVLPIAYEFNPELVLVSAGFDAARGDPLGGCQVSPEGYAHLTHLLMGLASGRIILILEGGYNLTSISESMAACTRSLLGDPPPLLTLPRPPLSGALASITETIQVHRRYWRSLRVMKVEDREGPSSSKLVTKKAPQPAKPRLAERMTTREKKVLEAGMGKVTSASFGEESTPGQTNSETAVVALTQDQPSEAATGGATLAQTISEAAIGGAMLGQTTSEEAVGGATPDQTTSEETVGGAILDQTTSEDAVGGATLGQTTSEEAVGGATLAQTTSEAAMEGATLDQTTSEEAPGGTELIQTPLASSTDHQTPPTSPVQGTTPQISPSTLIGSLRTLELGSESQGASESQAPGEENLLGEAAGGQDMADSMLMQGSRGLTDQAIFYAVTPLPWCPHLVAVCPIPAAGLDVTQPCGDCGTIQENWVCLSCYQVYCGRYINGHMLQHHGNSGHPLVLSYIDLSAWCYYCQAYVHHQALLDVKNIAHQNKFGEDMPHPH
Method in brief: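 SH-SY5Y or Neuro-2a cells cotransfected 24 h with pCAX APP695 and pRK5-EGFP-Tau P301L, then treated 24 h at 1 µM. 20 µg lysate protein immunoblotted for APP and phospho-tau Ser396/Ser404. Mean ± STD of three independent experiments; Student's t-test.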

Histone deacetylase 3 = Histone deacetylase 3 (Homo sapiens, UniProt O15379)
Homo sapiens [4] = organism: Homo sapiens; assay: Selectivity index, ratio of IC50 for human HDAC1 to IC50 for human HDAC6
Homo sapiens [5] = organism: Homo sapiens; assay: Selectivity index, ratio of IC50 for human HDAC8 to IC50 for human HDAC6
Histone deacetylase 2 = Histone deacetylase 2 (Homo sapiens, UniProt Q92769); assay: Inhibition of human HDAC2 using RHKKAc peptide as substrate
Histone deacetylase 2, sequence (Q92769 whole entry): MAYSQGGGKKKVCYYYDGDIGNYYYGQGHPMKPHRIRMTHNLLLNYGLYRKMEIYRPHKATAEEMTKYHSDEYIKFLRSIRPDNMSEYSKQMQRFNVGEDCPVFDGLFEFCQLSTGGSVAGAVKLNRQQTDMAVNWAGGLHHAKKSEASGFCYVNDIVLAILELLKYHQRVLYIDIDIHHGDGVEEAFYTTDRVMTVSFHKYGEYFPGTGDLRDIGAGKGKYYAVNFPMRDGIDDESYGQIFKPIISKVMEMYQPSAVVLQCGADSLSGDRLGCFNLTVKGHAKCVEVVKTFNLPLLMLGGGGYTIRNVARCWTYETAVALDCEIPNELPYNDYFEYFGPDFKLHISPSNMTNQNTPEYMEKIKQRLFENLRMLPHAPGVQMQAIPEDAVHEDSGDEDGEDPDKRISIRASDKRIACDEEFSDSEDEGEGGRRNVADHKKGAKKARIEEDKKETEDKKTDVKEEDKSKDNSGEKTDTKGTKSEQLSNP

Histone deacetylase 3, sequence (O15379 whole entry): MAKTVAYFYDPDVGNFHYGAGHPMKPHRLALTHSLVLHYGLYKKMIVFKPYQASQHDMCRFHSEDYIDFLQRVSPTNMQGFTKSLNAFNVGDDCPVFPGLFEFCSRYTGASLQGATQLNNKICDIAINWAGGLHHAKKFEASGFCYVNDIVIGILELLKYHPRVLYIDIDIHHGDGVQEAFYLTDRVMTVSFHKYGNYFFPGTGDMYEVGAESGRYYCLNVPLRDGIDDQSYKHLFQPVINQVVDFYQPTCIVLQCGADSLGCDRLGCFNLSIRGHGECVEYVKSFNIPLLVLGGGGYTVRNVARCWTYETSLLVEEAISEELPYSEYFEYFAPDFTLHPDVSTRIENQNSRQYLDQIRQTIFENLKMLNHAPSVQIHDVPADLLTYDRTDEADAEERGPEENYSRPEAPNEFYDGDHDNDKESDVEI

Ratio IC50 (Homo sapiens [1]) | IC50 (Histone deacetylase 8) | IC50 [2] | inhibition [3] | IC50 (Histone deacetylase 3) | Ratio IC50 (Homo sapiens [4]) | Ratio IC50 (Homo sapiens [5]) | IC50 (Histone deacetylase 2) | Compound
984 | 1.06 µM | > 100 µM | Active | 6.62 µM | 710 | 158 | 2.1 µM | O=C(NO)c1ccc(Cn2ccc3cc(C(=O)c4ccc(Cl)cc4)ccc32)cc1
476 | 1.24 µM | > 100 µM | Active | 4.4 µM | 357 | 134 | 5.11 µM | O=C(NO)c1ccc(Cn2ccc3cc(C(=O)c4ccc(F)cc4)ccc32)cc1

Compound | Ratio IC50 (Homo sapiens [1]) | IC50 (Histone deacetylase 8) | IC50 [2] | inhibition [3] | IC50 (Histone deacetylase 3) | Ratio IC50 (Homo sapiens [4]) | Ratio IC50 (Homo sapiens [5]) | IC50 (Histone deacetylase 2)
COc1ccc(C(=O)c2ccc3c(ccn3Cc3ccc(C(=O)NO)cc3)c2)cc1 | 1060 | 0.646 µM | 59.8 µM | Active | 4.15 µM | 559 | 165 | 0.568 µM
